Columns and labels:
[1] = folding enthalpy; higher = less favourable; fluorescence melt of hairpins on a sequencing array, two-state fit; settings: sodium 0.088 M
In short: (§1)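 Folding enthalpy and melting temperature come from bootstrapped two-state fits to Cy3 fluorescence of library hairpins carrying annealed Cy3 and quencher oligos on a sequenced MiSeq flow cell. Imaging was done in 50 mM Na-HEPES pH 8.0, 25 mM NaCl, stepping by 2.5 °C up to 60 °C, and signals were normalised to pre-quench Cy3 and to control constructs. Results of four replicates were combined by inverse variance, and fitted temperatures were raised by 9.35 °C to match UV melts.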

[2] = melting temperature; fluorescence melt of hairpins on a sequencing array, two-state fit, raised by 9.35 °C to match UV melts; settings: sodium 0.088 M
In short: as §1

| Sequence | folding enthalpy [1] [kcal/mol] | Tm [2] [°C] |
| --- | --- | --- |
| GTAAACGGAAACGTCTAC (((.(((....))).))) | -21.2 | 29 |
| GTAAACGGAAACGTTCAC ((.((((....)))).)) | -23.6 | 32.4 |
| GTAAAGCGAAAGCTTAC (((.(((....)))))) | -12.8 | 42.6 |
| GTAAAGGAAACTTTAC ((((((....)))))) | -32.6 | 40.6 |
| GTAAAGGGAAACCTTTAC (((((((....))))))) | -41 | 51.3 |
| GTAACAGAAATGTTAC ((((((....)))))) | -32.8 | 45.7 |
| GTAACAGGAAACTGTTAC (((((((....))))))) | -43.6 | 55.4 |
| GTAACCCGAAAGGGGTAC (((.(((....))).))) | -30.9 | 57.6 |
| GTAACCGAAAGGTAATAC ((((((....)))..))) | -11.9 | 23.8 |
| GTAACCGAAAGGTACTAC ((((((....)))..))) | -16.9 | 40.8 |
| GTAACCGAAAGGTATAC ((((((....))).))) | -14.9 | 35.2 |
| GTAACCGAAAGGTGTTAC ((((((....)))..))) | -12.6 | 35 |
| GTAACCGGAAACGATTAC ((((.((....)).)))) | -25.3 | 36.4 |
| GTAACGCGAAAGCGTAC (((.(((....)))))) | -10.6 | 49 |
| GTAACGGCGAAAGCCTAC (((..(((....)))))) | -9.07 | 20.7 |
| GTAACTCGAAAGAGCTAC (((.(((....))).))) | -29.2 | 41.9 |
| GTAACTGGAAACAGTCAC ((.((((....)))).)) | -17 | 34.8 |
| GTAAGAGGAAACCCTTAC (((((.(....).))))) | -19.6 | 31.4 |
| GTAAGCGAAAGCTCGTAC ((((((....)))..))) | -8.1 | 24.2 |

| Sequence | folding enthalpy [1] [kcal/mol] | Tm [2] [°C] |
| --- | --- | --- |
| GTAAGCGAAAGCTCTAC ((((((....))).))) | -11.9 | 32.2 |
| GTAAGCGAAAGCTGTTAC ((((((....)))..))) | -9.91 | 32.6 |
| GTAAGCGAAAGCTTAC ((((((....)))))) | -27.9 | 67.2 |
| GTAAGCGAAAGCTTATAC ((((((....)))..))) | -12.2 | 39.1 |
| GTAAGGAAACTTAC (((((....))))) | -14.3 | 37.9 |
| GTAAGGGGAAACCCTTAC (((((((....))))))) | -42.4 | 54.8 |
| GTAAGTGGAAACACCTAC (((.(((....))).))) | -16.8 | 29.2 |
| GTAATACGAAAGTAGTAC (((.(((....))).))) | -34.5 | 42.5 |
| GTAATAGAAATATTAC ((((((....)))))) | -16.6 | 32 |
| GTAATAGGAAACTATTAC (((((((....))))))) | -37.2 | 45.5 |
| GTAATCCGAAAGGATAC (((.(((....)))))) | -14.6 | 39.8 |
| GTAATCGAAAGATGGTAC ((((((....)))..))) | -12.8 | 25 |
| GTAATCGAAAGATTTAC ((((((....))).))) | -14.7 | 33.3 |
| GTAATGGGAAACCATTAC (((((((....))))))) | -45.5 | 53.4 |
| GTAATTGGAAACAATTGC (.(((((....))))).) | -26.5 | 39.2 |
| GTACAAACGAAAGTTTAC (((..(((....)))))) | -8.86 | 22.1 |
| GTACAACCGAAAGGTTAC (((..(((....)))))) | -10.7 | 29.8 |
| GTACAAGGAAACTTGTGC (.(((((....))))).) | -22.3 | 45.4 |
| GTACACCGAAAGGTTAC (((.(((....)))))) | -20.5 | 39.9 |

— the array DNA melting data of Ke et al. (doi:10.1101/2024.01.08.574731)
